Measurements as given in ChEMBL document CHEMBL3603769, “1,5-Disubstituted benzimidazoles that direct cardiomyocyte differentiation from mouse embryonic stem cells” (2015).

test: Induction of cardiomyogenesis in mouse ESC transfected with alpha-MHC at 0.78 to 12.5 uM treated on day 2 to 4 followed by cell reseeding in normal growth media on day 6, 8 measured on day 10 by GFP reporter gene assay relative to vehicle-treated control; format: functional, Embryonic stem cell
In short: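 mESCs stably carrying αMHC-promoter eGFP, expanded feeder-free with LIF on poly-D-lysine (5 passages), then seeded about 1000 cells/well on gelatin in growth media without LIF. From day 2, compound added in equal volume of media at 2× final (0.78–12.5 μM; 50 mM DMSO stocks). Cultures kept at 37 °C, 5% CO2, fixed in paraformaldehyde on day 9 or 10 and DAPI-stained. αMHC-eGFP fluorescence imaged automatically and expressed as fold-change over DMSO-treated cells.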

| SMILES | fold change (FC) |
| --- | --- |
| c1ccc(-n2cnc3cc(NCc4cccs4)ccc32)cc1 | 0.75 |
| c1ccc(-n2cnc3cc(NCc4ccco4)ccc32)cc1 | 2.2 |
| Cc1nnc(Nc2ccc3c(c2)ncn3C)c2ccccc12 | 1.6 |
| Nc1ccc2c(c1)ncn2-c1ccccc1 | 3 |
| CC(=O)Nc1ccc2c(c1)ncn2-c1ccccc1 | 1.2 |
| Cc1nnc(Nc2ccc3c(c2)nc(N)n3-c2ccccc2)c2ccccc12 | 2.1 |
| Cc1nnc(Nc2ccc3c(c2)ncn3-c2ccccc2)c2ccccc12 | 9.6 |
| COc1ccccc1-n1cnc2cc(Nc3nnc(C)c4ccccc34)ccc21 | 4.3 |
| COc1cccc(-n2cnc3cc(Nc4nnc(C)c5ccccc45)ccc32)c1 | 18.6 |
| CCCc1ccc(-n2cnc3cc(Nc4nnc(C)c5ccccc45)ccc32)cc1 | 0.7 |
| Cc1nnc(Nc2ccc3c(c2)ncn3-c2cccc(C(F)(F)F)c2)c2ccccc12 | 0.5 |
| Cc1nnc(Nc2ccc3c(c2)ncn3-c2ccccc2C(C)C)c2ccccc12 | 4.4 |
| COc1ccc(-n2cnc3cc(Nc4nnc(C)c5ccccc45)ccc32)cc1 | 10 |
| Cc1nnc(Nc2ccc3c(c2)ncn3-c2ccc(C(F)(F)F)cc2)c2ccccc12 | 1.6 |
| Cc1nnc(Nc2ccc3c(c2)ncn3-c2ccccc2O)c2ccccc12 | 2.1 |
| Cc1nnc(Nc2ccc3c(c2)ncn3C2CC2)c2ccccc12 | 0.9 |
| Cc1nnc(Nc2ccc3c(c2)ncn3C2CCCCC2)c2ccccc12 | 3.3 |
| Cc1nnc(Nc2ccc3c(c2)ncn3-c2ccccn2)c2ccccc12 | 2.2 |
| Cc1nnc(Nc2ccc3c(c2)ncn3C2CCOCC2)c2ccccc12 | 1.6 |
| Cc1nnc(Nc2ccc3c(c2)ncn3C2CCN(C)CC2)c2ccccc12 | 4.4 |
| COc1cccc(-n2cnc3cc(Nc4nncc5ccccc45)ccc32)c1 | 13.7 |
| COc1cccc(-n2cnc3cc(Nc4nnc(Cl)c5ccccc45)ccc32)c1 | 6.7 |
| COc1cccc(-n2cnc3cc(Nc4nnc(OC)c5ccccc45)ccc32)c1 | 7.1 |

| SMILES | fold change (FC) |
| --- | --- |
| COc1cccc(-n2cnc3cc(Nc4nnc(Cc5ccccc5)c5ccccc45)ccc32)c1 | 2 |
| COc1cccc(-n2cnc3cc(Nc4nnc(-c5ccccc5)c5ccccc45)ccc32)c1 | 1 |
| COc1cccc(-n2cnc3cc(NCCc4ccccc4)ccc32)c1 | 1.4 |
| COc1cccc(-n2cnc3cc(NCc4ccccc4OC)ccc32)c1 | 1.7 |
| Cn1cccc1CNc1ccc2c(c1)ncn2-c1ccccc1 | 1.6 |
| Clc1ncccc1CNc1ccc2c(c1)ncn2-c1ccccc1 | 1.4 |
| Brc1ccc(CNc2ccc3c(c2)ncn3-c2ccccc2)s1 | 3.1 |
| c1ccc(-c2ccc(CNc3ccc4c(c3)ncn4-c3ccccc3)cn2)cc1 | 3 |
| FC(F)(F)c1ccc(CNc2ccc3c(c2)ncn3-c2ccccc2)cn1 | 2.9 |
| c1ccc(CN2CCC(CNc3ccc4c(c3)ncn4-c3ccccc3)CC2)cc1 | 4.3 |
| COc1cccc(-n2cnc3cc(NC(=O)c4ccccn4)ccc32)c1 | 1.7 |
| COc1ccccc1-n1cnc2cc(Nc3ccc4ccccc4c3)ccc21 | 3.1 |
| COc1ccccc1-n1cnc2cc(Nc3ncccn3)ccc21 | 1.1 |
| c1ccc(-n2cnc3cc(Nc4cnccn4)ccc32)cc1 | 2.4 |
| c1ccc(-n2cnc3cc(Nc4cccnc4)ccc32)cc1 | 7.8 |
| COc1ccccc1-n1cnc2cc(Nc3ccccn3)ccc21 | 1.5 |
| COc1ccccc1-n1cnc2cc(Nc3ccccc3)ccc21 | 0.7 |
| COc1cccc(Nc2ccc3c(c2)ncn3-c2ccccc2OC)c1 | 3.8 |
| Cc1cccc(-n2cnc3cc(Nc4ccc(C)nn4)ccc32)c1 | 7.9 |
| COc1ccccc1-n1cnc2cc(Nc3nnc(C)c4ccccc34)cnc21 | 2.5 |
| Cc1nnc(Nc2ccc3c(ccn3-c3ccccc3)c2)c2ccccc12 | 2 |
| Cc1nnc(Nc2ccc3c(c2)nc(N(C)C)n3-c2ccccc2)c2ccccc12 | 3.7 |
| Cc1nnc(Nc2ccc3c(c2)nnn3-c2ccccc2)c2ccccc12 | 3.1 |

test: Induction of cardiomyogenesis in mouse ESC transfected with alphaMHC-eGFP at 3 uM treated on day 2 to 4 followed by cell reseeding in normal growth media on day 6 and 8 measured on day 12 by alpha-Actinin Alexa568-based immunohistochemical analysis relative to vehicle-treated control; format: functional, Embryonic stem cell
In short: (§1)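 αMHC-eGFP mESCs dosed at 3 or 6 μM on days 2 and 4, then fixed at day 10 or 12 in 4% paraformaldehyde for 40 min at room temperature. Cells were permeabilized and blocked 30 min in PBS with 10% horse serum and 0.2% Triton X-100. Staining used mouse anti-α-actinin (1:200, 60 min) then donkey anti-mouse Alexa568 (1:400, with DAPI, 60 min). Integrated Alexa568 intensity was reported relative to DMSO vehicle.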

| SMILES | fold change (FC) |
| --- | --- |
| Cc1nnc(Nc2ccc3c(c2)ncn3-c2ccccc2)c2ccccc12 | 10 |

test: Induction of cardiomyogenesis in mouse ESC transfected with alphaMHC-eGFP at 6 uM treated on day 2 to 4 followed by cell reseeding in normal growth media on day 6 and 8 measured on day 12 by alpha-Actinin Alexa568-based immunohistochemical analysis relative to vehicle-treated control; format: functional, Embryonic stem cell; in short: as §1

| SMILES | fold change (FC) |
| --- | --- |
| Cc1nnc(Nc2ccc3c(c2)ncn3-c2ccccc2)c2ccccc12 | 20 |

test: Induction of cardiomyogenesis in mouse ESC transfected with alpha-MHC at 6 uM treated on day 2 to 4 followed by cell reseeding in normal growth media on day 6, 8 measured on day 12 by GFP reporter gene assay relative to vehicle-treated control; format: functional, Embryonic stem cell
In short: (§2)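 αMHC-eGFP mESCs seeded in growth media without LIF, dosed at 3 or 6 μM on days 2 and 4, and fed growth media on days 6 and 8. Cultures were then fixed in 4% paraformaldehyde. Integrated intensity of αMHC-eGFP fluorescence was measured by automated imaging as fold increase over DMSO vehicle. nsRED autofluorescence was subtracted.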

| SMILES | fold change (FC) |
| --- | --- |
| Cc1nnc(Nc2ccc3c(c2)ncn3-c2ccccc2)c2ccccc12 | 20 |

test: Induction of cardiomyogenesis in mouse ESC transfected with alpha-MHC at 3 uM treated on day 2 to 4 followed by cell reseeding in normal growth media on day 6, 8 measured on day 12 by GFP reporter gene assay relative to vehicle-treated control; format: functional, Embryonic stem cell; in short: as §2

| SMILES | fold change (FC) |
| --- | --- |
| Cc1nnc(Nc2ccc3c(c2)ncn3-c2ccccc2)c2ccccc12 | 10 |
